Stability, Tm and ΔTm data for seven compounds are collected here from ChEMBL document CHEMBL2057188, “Hybridizing ability and nuclease resistance profile of backbone modified cationic phosphorothioate oligonucleotides” (Bioorg Med Chem, 2012).

Series [1] can be described thus: Stability in presence of Crotalus admanteus venom phosphodiesterase assessed as intact compound level at 5.5 uM in 50 mM Tris-Hcl buffer (pH 7.5) containing 10 mM MgCl2 incubated for 15 mins at 37 degC by HPLC. In kind it is ADME. To be noted: pH 7.5, 0.25 h. In short, it runs like this:
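12-mers are first trimmed from the 3′ end with the venom 3′-exonuclease to give 7-mer substrates, which are purified by RP-HPLC. These are then re-incubated with enzyme in 50 mM Tris-HCl pH 7.5 with 10 mM MgCl2 at 37 °C for 15 min. The enzyme is heat-inactivated at 90 °C for 5 min, and the fraction of intact ODN remaining is quantified by HPLC.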

In series [2] the test system is Nucleic Acid. The series can be described thus: DNA hybridizing activity at single stranded DNA assessed as thermal stability of duplexes formed between compound and complimentary ssDNA by measuring melting temperature at 4 uM in presence of 10 mM pH 7.2 sodium phosphate buffer containing 100 mM NaCl by UV based melting experiment. The series is classed as nucleic-acid assay.

The test system of series [3] is Nucleic Acid. Put plainly: DNA hybridizing activity at single stranded DNA assessed as thermal stability of duplexes formed between compound and complimentary ssDNA by measuring change in melting temperature at 4 uM in presence of 10 mM pH 7.2 sodium phosphate buffer containing 100 mM NaCl by UV based melting experiment relative to untreated control. The series is classed as nucleic-acid assay.

In series [4] the test system is Nucleic Acid. The series can be described thus: DNA hybridizing activity at single stranded RNA assessed as thermal stability of duplexes formed between compound and complimentary ssRNA by measuring melting temperature at 4 uM in presence of 10 mM pH 7.2 sodium phosphate buffer containing 100 mM NaCl by UV based melting experiment. The series is classed as nucleic-acid assay.

Series [5] concerns Nucleic Acid. The series can be described thus: DNA hybridizing activity at single stranded RNA assessed as thermal stability of duplexes formed between compound and complimentary ssRNA by measuring change in melting temperature at 4 uM in presence of 10 mM pH 7.2 sodium phosphate buffer containing 100 mM NaCl by UV based melting experiment relative to untreated control. The series is classed as nucleic-acid assay.

Series [6] concerns Nucleic Acid. Put plainly: DNA hybridizing activity at 22 bp double stranded DNA assessed as thermal stability of duplexes formed between compound and complimentary dsDNA by measuring melting temperature at 1.5 uM in presence of 7 mM pH 5.5 sodium phosphate buffer containing 140 mM K, 10 mM MgCl2 by UV based melting experiment. The series is classed as nucleic-acid assay.
Series [7] relates to Nucleic Acid. Put plainly: DNA hybridizing activity at 22 bp double stranded DNA assessed as thermal stability of duplexes formed between compound and complimentary dsDNA by measuring change in melting temperature at 1.5 uM in presence of 7 mM pH 5.5 sodium phosphate buffer containing 140 mM K, 10 mM MgCl2 by UV based melting experiment. In kind it is nucleic-acid assay.

Regarding `Cc1cn([C@H]2C[C@H](OP(=O)(O)O)[C@@H](CO[P@](=O)(O[C@H]3C[C@H](n4cc(C)c(=O)[nH]c4=O)O[C@@H]3COP(=O)(O)O[C@H]3C[C@H](n4cc(C)c(=O)[nH]c4=O)O[C@@H]3COP(=O)(O)O[C@H]3C[C@H](n4cc(C)c(=O)[nH]c4=O)O[C@@H]3COP(=O)(O)O[C@H]3C[C@H](n4ccc(N)nc4=O)O[C@@H]3COP(=O)(O)O[C@H]3C[C@H](n4ccc(N)nc4=O)O[C@@H]3COP(=O)(O)O[C@H]3C[C@H](n4ccc(N)nc4=O)O[C@@H]3CO)SCCCCCCN)O2)c(=O)[nH]c1=O`, the Stability entry in series [1] is reported as “Stable”.

In the case of `Cc1cn([C@H]2C[C@H](OP(=O)(O)O)[C@@H](CO[P@@](=O)(O[C@H]3C[C@H](n4cc(C)c(=O)[nH]c4=O)O[C@@H]3COP(=O)(O)O[C@H]3C[C@H](n4cc(C)c(=O)[nH]c4=O)O[C@@H]3COP(=O)(O)O[C@H]3C[C@H](n4cc(C)c(=O)[nH]c4=O)O[C@@H]3COP(=O)(O)O[C@H]3C[C@H](n4ccc(N)nc4=O)O[C@@H]3COP(=O)(O)O[C@H]3C[C@H](n4ccc(N)nc4=O)O[C@@H]3COP(=O)(O)O[C@H]3C[C@H](n4ccc(N)nc4=O)O[C@@H]3CO)SCCCCCCN)O2)c(=O)[nH]c1=O`, the Stability entry in series [1] is listed as “Stable”.

As for `Cc1cn([C@H]2C[C@H](OP(=O)(O)O)[C@@H](CO[P@](=O)(O[C@H]3C[C@H](n4cc(C)c(=O)[nH]c4=O)O[C@@H]3COP(=O)(O)O[C@H]3C[C@H](n4cc(C)c(=O)[nH]c4=O)O[C@@H]3COP(=O)(O)O[C@H]3C[C@H](n4cc(C)c(=O)[nH]c4=O)O[C@@H]3COP(=O)(O)O[C@H]3C[C@H](n4ccc(N)nc4=O)O[C@@H]3COP(=O)(O)O[C@H]3C[C@H](n4ccc(N)nc4=O)O[C@@H]3COP(=O)(O)O[C@H]3C[C@H](n4ccc(N)nc4=O)O[C@@H]3CO)SCCN)O2)c(=O)[nH]c1=O`, the Stability entry in series [1] is given as “Stable”.

For `Cc1cn([C@H]2C[C@H](OP(=O)(O)O)[C@@H](CO[P@](=O)(S)O[C@H]3C[C@H](n4cc(C)c(=O)[nH]c4=O)O[C@@H]3COP(=O)(O)O[C@H]3C[C@H](n4cc(C)c(=O)[nH]c4=O)O[C@@H]3COP(=O)(O)O[C@H]3C[C@H](n4cc(C)c(=O)[nH]c4=O)O[C@@H]3COP(=O)(O)O[C@H]3C[C@H](n4ccc(N)nc4=O)O[C@@H]3COP(=O)(O)O[C@H]3C[C@H](n4ccc(N)nc4=O)O[C@@H]3COP(=O)(O)O[C@H]3C[C@H](n4ccc(N)nc4=O)O[C@@H]3CO)O2)c(=O)[nH]c1=O`, in series [1], the Stability result was “Stable”.

For the compound `Cc1cn([C@H]2C[C@H](OP(=O)(O)O)[C@@H](CO[P@@](=O)(O[C@H]3C[C@H](n4cc(C)c(=O)[nH]c4=O)O[C@@H]3COP(=O)(O)O[C@H]3C[C@H](n4cc(C)c(=O)[nH]c4=O)O[C@@H]3COP(=O)(O)O[C@H]3C[C@H](n4cc(C)c(=O)[nH]c4=O)O[C@@H]3COP(=O)(O)O[C@H]3C[C@H](n4ccc(N)nc4=O)O[C@@H]3COP(=O)(O)O[C@H]3C[C@H](n4ccc(N)nc4=O)O[C@@H]3COP(=O)(O)O[C@H]3C[C@H](n4ccc(N)nc4=O)O[C@@H]3CO)SCCN)O2)c(=O)[nH]c1=O`, the Stability entry in series [1] is listed as “Stable”.

As to `Cc1cn([C@H]2C[C@H](OP(=O)(O)O)[C@@H](CO[P@@](=O)(S)O[C@H]3C[C@H](n4cc(C)c(=O)[nH]c4=O)O[C@@H]3COP(=O)(O)O[C@H]3C[C@H](n4cc(C)c(=O)[nH]c4=O)O[C@@H]3COP(=O)(O)O[C@H]3C[C@H](n4cc(C)c(=O)[nH]c4=O)O[C@@H]3COP(=O)(O)O[C@H]3C[C@H](n4ccc(N)nc4=O)O[C@@H]3COP(=O)(O)O[C@H]3C[C@H](n4ccc(N)nc4=O)O[C@@H]3COP(=O)(O)O[C@H]3C[C@H](n4ccc(N)nc4=O)O[C@@H]3CO)O2)c(=O)[nH]c1=O`, the Stability entry in series [1] was “Stable”.

On to `Cc1cn([C@H]2C[C@H](OP(=O)(O)OC[C@H]3O[C@@H](n4cc(C)c(=O)[nH]c4=O)C[C@@H]3OP(=O)(O)OC[C@H]3O[C@@H](n4cc(C)c(=O)[nH]c4=O)C[C@@H]3O[P@@](=O)(OC[C@H]3O[C@@H](n4cc(C)c(=O)[nH]c4=O)C[C@@H]3OP(=O)(O)OC[C@H]3O[C@@H](n4cc(C)c(=O)[nH]c4=O)C[C@@H]3OP(=O)(O)OC[C@H]3O[C@@H](n4cc(C)c(=O)[nH]c4=O)C[C@@H]3OP(=O)(O)OC[C@H]3O[C@@H](n4ccc(N)nc4=O)C[C@@H]3OP(=O)(O)OC[C@H]3O[C@@H](n4ccc(N)nc4=O)C[C@@H]3OP(=O)(O)OC[C@H]3O[C@@H](n4ccc(N)nc4=O)C[C@@H]3OP(=O)(O)O)SCCCCCCN)[C@@H](COP(=O)(O)O[C@H]3C[C@H](n4ccc(N)nc4=O)O[C@@H]3COP(=O)(O)O[C@H]3C[C@H](n4ccc(N)nc4=O)O[C@@H]3COP(=O)(O)O[C@H]3C[C@H](n4ccc(N)nc4=O)O[C@@H]3CO)O2)c(=O)[nH]c1=O`, for which the values for the Tm in the series on Nucleic Acid [2], with Nucleic Acid [4] and in the series on Nucleic Acid [6] were 42 °C, 43 °C and 27 °C, respectively. The ΔTm in the series with Nucleic Acid [3] is 0 °C; in the series on Nucleic Acid [5], -3 °C; in the series on Nucleic Acid [7] it was 2 °C.
